From BindingDB's records for doi:10.1021/acs.jmedchem.5b00686 (University of Hawaii At Hilo, 2015)

Molecular target: Signal transducer and activator of transcription 3 (Homo sapiens, UniProt P40763)
Test: Inhibition of Stat3 dimer DNA binding activity in human U373MG cells nuclear extract after 1.5 hrs by EMSA using radiolabeled probe hSIE
How it was run: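 Sub-confluent U251MG or U373MG cells treated with compound (5 μM for 0–24 h, or 0–5 μM for 1.5 h). Stat3:DNA bands scanned, quantified and plotted against concentration to derive IC50. Controls were 0.025% DMSO.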

Signal transducer and activator of transcription 3, sequence (P40763 whole entry): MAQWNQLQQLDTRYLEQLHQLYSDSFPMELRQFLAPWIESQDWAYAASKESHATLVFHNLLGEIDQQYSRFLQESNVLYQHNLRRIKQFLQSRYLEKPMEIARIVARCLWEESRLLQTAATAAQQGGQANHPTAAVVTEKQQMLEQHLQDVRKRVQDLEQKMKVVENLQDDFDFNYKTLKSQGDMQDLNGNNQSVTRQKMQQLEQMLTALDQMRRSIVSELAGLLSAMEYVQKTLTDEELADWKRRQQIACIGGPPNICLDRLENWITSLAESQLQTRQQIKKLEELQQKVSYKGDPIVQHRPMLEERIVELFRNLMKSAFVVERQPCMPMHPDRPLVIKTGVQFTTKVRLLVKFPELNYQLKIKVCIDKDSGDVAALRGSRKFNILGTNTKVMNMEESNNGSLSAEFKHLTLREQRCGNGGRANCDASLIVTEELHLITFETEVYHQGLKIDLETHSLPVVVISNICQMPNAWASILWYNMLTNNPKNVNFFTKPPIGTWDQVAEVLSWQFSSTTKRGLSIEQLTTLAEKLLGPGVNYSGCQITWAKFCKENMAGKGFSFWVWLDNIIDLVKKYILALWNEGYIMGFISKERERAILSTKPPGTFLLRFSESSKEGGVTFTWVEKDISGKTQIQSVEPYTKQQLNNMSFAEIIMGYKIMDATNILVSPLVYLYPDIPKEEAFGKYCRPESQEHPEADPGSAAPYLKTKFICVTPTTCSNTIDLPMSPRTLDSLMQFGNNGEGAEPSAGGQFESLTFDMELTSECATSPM

## C/C=C(\C)C(=O)OCC1=C2/C(=C\[C@@]3(C)CC[C@](O)(O3)[C@H](C)C[C@@H]2O)OC1=O
  IC50: 2.4 µM

## C/C=C(\C)C(=O)O[C@H]1C[C@@H](C)[C@]2(OC)CC[C@](C)(/C=C3/OC(=O)C(COC(C)=O)=C31)O2 [Vernolide-B]
  IC50: 4.1 µM
